Key:
[1] = tested on: E6SM; assay: 50% Minimum inhibitory concentration which is required to reduce cytopathogenicity induced by (KOS) strain of HSV-1 virus on human E6SM cells.; type: functional
In short: (§1)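 Confluent cell monolayers infected with 100 CCID50 virus and left 1 h for adsorption. Residual virus then removed and compound added at serial dilutions (400, 200, 100 ... µg/mL). Value is the concentration giving 50% reduction of CPE.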

[2] = tested on: CCRF-CEM; assay: 50% effective concentration of compound which is required to protect human CEM cells against HIV-2 induced giant cell formation.; type: functional, cell-based
In short: (§2)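 CEM cells at 250000–300000 cells/mL infected with HIV-1 (IIIB) or HIV-2 (ROD) at 100 CCID50/mL. Infected cells mixed with serial compound dilutions and incubated 4 days at 37 °C. Syncytium (giant cell) formation then scored. Values averaged over two independent experiments.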

[3] = tested on: E6SM; assay: 50% Minimum inhibitory concentration which is required to reduce cytopathogenicity induced by Vaccinia virus (VV) on human E6SM cells.; type: functional; in short: as §1
[4] = tested on: MOLT-4; assay: EC50 is the cytotoxic concentration of compound required to reduce Molt4/C8 (human T-lymphocyte) cell viability by 50%.; type: functional, cell-based
In short: (§3)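 Human CEM or Molt-4 cells seeded at 7.5 × 10^5 cells/mL with varying compound concentrations. Incubated 3 days at 37 °C in humidified CO2. Viable cells counted with a Coulter counter. Value is the concentration reducing viable cell number by 50%.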

[5] = tested on: L1210; assay: EC50 is the cytotoxic concentration of compound required to reduce L1210 (murine leukemia cells) cell viability by 50%.; type: functional, cell-based; settings: Mus musculus
In short: (§4)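 Murine L1210 or FM3A-derived cells seeded at 5 × 10^5 cells/mL with varying compound concentrations. Incubated 2 days at 37 °C in humidified CO2. Viable cells counted with a Coulter counter. Value is the concentration reducing viable cell number by 50%.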

[6] = tested on: CCRF-CEM; assay: 50% effective concentration of compound which is required to protect human CEM cells against HIV-1 induced giant cell formation.; type: functional, cell-based; in short: as §2
[7] = tested on: HEL; assay: 50% Minimum inhibitory concentration which is required to reduce cytopathogenicity induced by TK-(B2006) strain of HSV-1 virus on human embryonic HEL cells.; type: functional; in short: as §1
[8] = tested on: HEL; assay: 50% Minimum inhibitory concentration which is required to reduce cytopathogenicity induced by (Lyons) strain of HSV-2 virus on human embryonic HEL cells.; type: functional; in short: as §1
[9] = tested on: HEL; assay: 50% Minimum inhibitory concentration which is required to reduce cytopathogenicity induced by (OKA) strain of Varicella Zoster virus on human embryonic HEL cells.; type: functional
[10] = tested on: FM3A; assay: EC50 is the cytotoxic concentration of compound required to reduce FM3A (murine mammary carcinoma cells) cell viability by 50%.; type: functional, cell-based; settings: Mus musculus; in short: as §4
[11] = tested on: E6SM; assay: 50% Minimum inhibitory concentration which is required to reduce cytopathogenicity induced by (196) strain of HSV-2 virus on human E6SM cells.; type: functional; in short: as §1
[12] = Minimum cytotoxic concentration which causes microscopically detectable alteration of normal cell morphology after 2 days of incubation.; type: functional; settings: 48 h
In short: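 Uninfected E6SM cells exposed to compound for 2 days. Minimum concentration giving a microscopically detectable change in normal cell morphology recorded.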

[13] = Selectivity index of HIV-1 and HIV-2 with respect to MT-4 cells; type: functional, MT4
In short: (§5)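 Selectivity index calculated as average CC50 divided by average EC50. Each average comes from two independent experiments, using HIV-1 (IIIB) and HIV-2 (ROD) in CEM or MT-4 cells.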

[14] = tested on: FM3A; assay: EC50 is the cytotoxic concentration of compound required to reduce FM3A/TK- (Thymidine kinase deficient murine mammary carcinoma cells) cell viability by 50%.; type: functional, cell-based; settings: Mus musculus; in short: as §4
[15] = tested on: E6SM; assay: 50% Minimum inhibitory concentration which is required to reduce cytopathogenicity induced by (Mc Intyre) strain of HSV-1 virus on human E6SM cells.; type: functional; in short: as §1
[16] = tested on: E6SM; assay: 50% Minimum inhibitory concentration which is required to reduce cytopathogenicity induced by TK-(B2006) strain of HSV-1 virus on human E6SM cells.; type: functional; in short: as §1
[17] = tested on: MT4; assay: Cytotoxic concentration which is required to reduce human MT-4 cell viability by 50%.; type: functional
[18] = Selectivity index of HIV-1 and HIV-2 with respect to CEM cells; type: functional, CCRF-CEM; in short: as §5
[19] = tested on: FM3A; assay: EC50 is the cytotoxic concentration of compound required to reduce FM3A/TK- HSV-1TK+ cell viability by 50%.; type: functional, cell-based; settings: Mus musculus; in short: as §4
[20] = tested on: HEL; assay: 50% Minimum inhibitory concentration which is required to reduce cytopathogenicity induced by (Mc Intyre) strain of HSV-1 virus on human embryonic HEL cells.; type: functional; in short: as §1
[21] = tested on: HEL; assay: 50% Minimum inhibitory concentration which is required to reduce cytopathogenicity induced by (KOS) strain of HSV-1 virus on human embryonic HEL cells.; type: functional; in short: as §1
[22] = tested on: E6SM; assay: 50% Minimum inhibitory concentration which is required to reduce cytopathogenicity induced by (G) strain of HSV-2 virus on human E6SM cells.; type: functional; in short: as §1
[23] = tested on: HEL; assay: 50% Minimum inhibitory concentration which is required to reduce cytopathogenicity induced by (G) strain of HSV-2 virus on human embryonic HEL cells.; type: functional; in short: as §1
[24] = tested on: CCRF-CEM; assay: Cytotoxic concentration which is required to reduce human CEM cell viability by 50%.; type: functional; in short: as §3
[25] = tested on: E6SM; assay: 50% Minimum inhibitory concentration which is required to reduce cytopathogenicity induced by (Lyons) strain of HSV-2 virus on human E6SM cells.; type: functional; in short: as §1
[26] = tested on: E6SM; assay: 50% Minimum inhibitory concentration which is required to reduce cytopathogenicity induced by (F) strain of HSV-1 virus on human E6SM cells.; type: functional; in short: as §1
[27] = tested on: CEM-TK(-); assay: Cytotoxic concentration which is required to reduce CEM/TK- cell viability by 50%.; type: functional; settings: Homo sapiens
[28] = tested on: CEM-TK(-); assay: 50% effective concentration of compound which is required to protect Thymidine kinase deficient human CEM (CEM/TK-) cells against HIV-2.; type: functional, cell-based
[29] = tested on: MT4; assay: 50% effective concentration of compound which is required to protect human MT-4 cells against cytopathogenicity of HIV-1.; type: functional, cell-based
[30] = tested on: MT4; assay: 50% effective concentration of compound which is required to protect human MT-4 cells against cytopathogenicity of HIV-2.; type: functional, cell-based

SMILES: CC(=O)O/N=C1/C[C@H](n2cc(C)c(=O)[nH]c2=O)O[C@@H]1CO.CC(=O)O/N=C1\C[C@H](n2cc(C)c(=O)[nH]c2=O)O[C@@H]1CO (racemic)
- MIC [1]: 0.9 µg/mL
- EC50 [2]: 0.8 µg/mL
- MIC [3]: 70 µg/mL
- EC50 [4]: 14 µg/mL
- EC50 [5]: 19 µg/mL
- EC50 [6]: 1 µg/mL
- MIC [7]: > 5 µg/mL
- MIC [8]: 2 µg/mL
- MIC [9]: 20 µg/mL
- EC50 [10]: > 200 µg/mL
- MIC [11]: 70 µg/mL
- MCC [12]: 400 µg/mL
- Selectivity index [13]: 182
- EC50 [14]: > 200 µg/mL
- MIC [15]: 2 µg/mL
- MIC [16]: > 200 µg/mL
- CC50 [17]: 7.1 µg/mL
- Selectivity index [18]: 130
- EC50 [19]: > 200 µg/mL
- MIC [20]: 2.7 µg/mL
- MIC [21]: 3.8 µg/mL
- MIC [22]: 1 µg/mL
- MIC [23]: 2.8 µg/mL
- CC50 [24]: 104 µg/mL
- MIC [25]: 4 µg/mL
- MIC [26]: 5 µg/mL
- CC50 [27]: > 200 µg/mL
- EC50 [28]: > 20 µg/mL
- EC50 [29]: 0.05 µg/mL
- EC50 [30]: 0.05 µg/mL
